Experimental findings from ChEMBL document CHEMBL3414528, “Novel naftopidil-related derivatives and their biological effects as alpha1-adrenoceptors antagonists and antiproliferative agents” (Eur J Med Chem, 2015) are described below.

Test [1] has as its system DU-145. In words: Cytotoxicity against human DU145 cells after 48 hrs by WST-8 assay. The test is classed as functional, cell-based. The settings on record: DU-145, 48 h. Background: Formazan colour is commonly taken as a measure of viable cells.
Test [2] can be described thus: Induction of apoptosis in human PC3 cells assessed as upregulation of caspase3 level after 24 hrs by Western blotting analysis. The following applies: PC-3. The test is classed as functional, cell-based. The gist of the method: (§1)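 PC-3 cells exposed for 24 h to 0, 1, 5, 10, 20 or 30 μM; Bax, Bcl-2 and activated caspase-3 measured by Western blot, reported as Bax/Bcl-2 value.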
In general terms: A western blot detects proteins with antibodies after separation by electrophoresis.

Test [3] can be described thus: Cytotoxicity against human PC3 cells after 48 hrs by WST-8 assay. The format is functional, cell-based. The settings on record: PC-3, 48 h.
The nature of test [4]: Cell cycle arrest in human PC3 cells assessed as accumulation at G2/M phase at 15 uM after 24 hrs by propidium iodide staining-based flow cytometry (reference value: 33.04%). The format is functional. The settings on record: PC-3. The procedure, abridged: (§2)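 PC-3 cells given compound at 5, 10, 15, 20 or 30 μM, or 0.1% DMSO vehicle, for 24 h; stained with propidium iodide and analysed by flow cytometry for G0/G1, S and G2/M fractions.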
A general note: Flow cytometry measures light scatter and fluorescence of single cells or particles in a stream.

The subject of test [5] is PC-3. In words: Induction of apoptosis in human PC3 cells assessed as early apoptotic cells at 10 uM after 24 hrs by annexin V/propidium iodide staining-based flow cytometry (reference value: 5.7%). The test is classed as functional. The procedure, abridged: (§3)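 Phosphatidylserine exposure in PC-3 cells after 24 h at 0, 5, 10, 20 or 30 μM, by Alexa Fluor 488 annexin V/PI double staining and flow cytometry; early apoptotic = AV+/PI−, late apoptotic or dead = AV+/PI+.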

Test [6] can be described thus: Cell cycle arrest in human PC3 cells assessed as accumulation at S phase at 15 uM after 24 hrs by propidium iodide staining-based flow cytometry (reference value: 27.26%). The following applies: PC-3. The format is functional. The gist of the method:
as §2

Test [7] relates to PC-3. In words: Induction of apoptosis in human PC3 cells assessed as late apoptotic cells at 10 uM after 24 hrs by annexin V/propidium iodide staining-based flow cytometry (reference value: 2.1%). The test is classed as functional. The gist of the method:
as §3

Test [8] in a line: Cell cycle arrest in human PC3 cells assessed as accumulation at S phase at 30 uM after 24 hrs by propidium iodide staining-based flow cytometry (reference value: 27.26%). The test is classed as functional. The settings on record: PC-3. The gist of the method:
as §2

The target of test [9] is T1, Alpha-1A adrenergic receptor (Rattus norvegicus, UniProt P43140).
T1 sequence (P43140 whole entry): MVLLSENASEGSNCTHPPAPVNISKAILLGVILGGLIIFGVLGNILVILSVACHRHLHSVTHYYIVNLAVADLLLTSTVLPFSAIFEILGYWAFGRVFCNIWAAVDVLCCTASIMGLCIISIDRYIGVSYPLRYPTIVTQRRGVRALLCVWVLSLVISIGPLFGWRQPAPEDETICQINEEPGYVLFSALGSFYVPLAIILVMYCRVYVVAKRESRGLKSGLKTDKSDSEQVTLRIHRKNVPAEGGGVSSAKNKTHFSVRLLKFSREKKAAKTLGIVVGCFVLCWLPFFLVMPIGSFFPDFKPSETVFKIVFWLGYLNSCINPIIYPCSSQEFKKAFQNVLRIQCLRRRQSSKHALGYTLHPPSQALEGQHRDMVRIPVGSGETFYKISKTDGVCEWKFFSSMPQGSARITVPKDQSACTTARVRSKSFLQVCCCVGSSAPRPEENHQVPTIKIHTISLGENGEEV
Description: Antagonist activity at Sprague-Dawley rat prostatic vas deferens adrenergic alpha-1A receptor after 20 mins. The following applies: read-out: pA2 (converted). The procedure, abridged: (§4)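 Isolated rat tissues (prostatic vas deferens, spleen, thoracic aorta) contracted with cumulative norepinephrine; concentration-response curves recorded in presence of increasing antagonist concentrations, antagonism read as rightward curve shift. Mean ± SEM of five to eight separate experiments.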

Test [10] is described as follows: Cell cycle arrest in human PC3 cells assessed as accumulation at G0/G1 phase at 10 uM after 24 hrs by propidium iodide staining-based flow cytometry (reference value: 39.20%). The test is classed as functional. The settings on record: PC-3. The gist of the method:
as §2

Test [11] has as its system PC-3. In words: Antiproliferative activity against human PC3 cells assessed as reduction in cell viability at 1.5 to 100 uM by WST-8 assay in presence of 50 uM of norepinephrine. The format is functional, cell-based. The gist of the method: (§5)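 PC-3 cells treated with compound at 100, 75, 50, 25, 12.5, 6.25, 3.0 and 1.5 μM alone or together with norepinephrine (20 or 50 μM); viability by WST-8. Mean ± SEM, two-way ANOVA with post-hoc tests.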

A short description of test [12]: Cell cycle arrest in human PC3 cells assessed as accumulation at G0/G1 phase at 20 uM after 24 hrs by propidium iodide staining-based flow cytometry (reference value: 39.20%). The settings on record: PC-3. The test is classed as functional. The gist of the method:
as §2

Test [13] can be described thus: Cell cycle arrest in human PC3 cells assessed as accumulation at S phase at 20 uM after 24 hrs by propidium iodide staining-based flow cytometry (reference value: 27.26%). The test is classed as functional. The following applies: PC-3. The procedure, abridged: as §2
The subject of test [14] is PC-3. In words: Induction of apoptosis in human PC3 cells assessed as late apoptotic cells at 20 uM after 24 hrs by annexin V/propidium iodide staining-based flow cytometry (reference value: 2.1%). The test is classed as functional. The procedure, abridged: as §3
The test system of test [15] is PC-3. Description: Induction of apoptosis in human PC3 cells assessed as early apoptotic cells at 20 uM after 24 hrs by annexin V/propidium iodide staining-based flow cytometry (reference value: 5.7%). The test is classed as functional. The gist of the method: as §3
Test [16] relates to PC-3. In words: Inhibition of norepinephrine-induced cell proliferation in human PC3 cells at 1.5 to 100 uM by WST-8 assay. The test is classed as functional, cell-based. The gist of the method:
as §5

Test [17] is described as follows: Cell cycle arrest in human PC3 cells assessed as accumulation at G2/M phase at 10 uM after 24 hrs by propidium iodide staining-based flow cytometry (reference value: 33.04%). The following applies: PC-3. The test is classed as functional. The procedure, abridged:
as §2

Test [18] has as its target T2, Alpha-1B adrenergic receptor (Rattus norvegicus, UniProt P15823).
T2 sequence (P15823 whole entry): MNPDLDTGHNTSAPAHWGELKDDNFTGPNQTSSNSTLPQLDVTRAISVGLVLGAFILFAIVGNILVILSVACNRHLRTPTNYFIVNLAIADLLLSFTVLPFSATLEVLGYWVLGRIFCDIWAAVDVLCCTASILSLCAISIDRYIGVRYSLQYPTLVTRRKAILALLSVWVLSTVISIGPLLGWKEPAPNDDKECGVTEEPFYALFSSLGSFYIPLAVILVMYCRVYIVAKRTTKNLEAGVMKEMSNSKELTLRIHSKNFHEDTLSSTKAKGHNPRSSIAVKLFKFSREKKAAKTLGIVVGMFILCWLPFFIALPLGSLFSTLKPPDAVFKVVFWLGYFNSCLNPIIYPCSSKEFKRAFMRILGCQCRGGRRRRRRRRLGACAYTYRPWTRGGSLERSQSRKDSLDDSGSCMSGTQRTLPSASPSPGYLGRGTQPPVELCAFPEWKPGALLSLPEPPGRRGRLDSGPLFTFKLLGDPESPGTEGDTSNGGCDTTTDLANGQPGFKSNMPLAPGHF
Description: Antagonist activity at Sprague-Dawley rat spleen adrenergic alpha-1B receptor after 20 mins. The following applies: read-out: pA2 (converted). The procedure, abridged:
as §4

Test [19] can be described thus: Cell cycle arrest in human PC3 cells assessed as accumulation at G2/M phase at 20 uM after 24 hrs by propidium iodide staining-based flow cytometry (reference value: 33.04%). The settings on record: PC-3. The test is classed as functional. The gist of the method: as §2
The nature of test [20]: Induction of apoptosis in human PC3 cells assessed as upregulation of Bcl2 expression after 24 hrs by Western blotting analysis. The test is classed as functional, cell-based. The settings on record: PC-3, in the assay text read “upregulation of Bax/Bcl2 ratio” for “upregulation of Bcl2 expression”. The gist of the method:
as §1

Test [21] is filed under the species Rattus norvegicus. In words: Selectivity ratio for Sprague-Dawley rat thoracic aorta adrenergic alpha-1D receptor to Sprague-Dawley rat prostatic vas deferens adrenergic alpha-1A receptor.

The term IC50 denotes the concentration needed to halve the response being measured. Lower therefore signals higher potency.

Active and inactive are the calls of the source. No cut-off for these calls is given here.

`COc1ccccc1N1CCN(CCCNC(=O)c2cc3ccccc3n2Cc2ccccc2)CC1`: the figures for the IC50 in test [1] and in test [3] were 33.3 µM and 15.7 µM, respectively. Further, the Activity result in [2] is “Dose-dependent effect”; in [4], 14.9%; in test [5], 41.9%; in [6] it was 14.5%; in test [7], 9.2%; in test [8], 20.9%. For the same molecule, the Activity in test [10] is 58.5%; in test [12], 61.6%; in [13], 22.2%; in test [14], 17.8%; in test [15] it was 44.9%; in test [17] it was 26.5%. The Activity is 16.2% in test [19] and “Dose-dependent effect” in [20]. Further, the Kb is 0.00741 µM in test [9] and 0.141 µM in test [18]. Besides, in [11], the result was inactive. The inhibition entry in test [16] is “Active”. Moreover, the Ratio in [21] came to 2.6.
